For 99 compounds, cytotoxicity results are on record in ChEMBL document CHEMBL4513216, “Probing the Open Global Health Chemical Diversity Library for Multistage-Active Starting Points for Next-Generation Antimalarials” (ACS Infect Dis, 2020).

The data set in a line: Toxicity liver stage against HepG2, at 10uM. Type of data set: cell-based. Set-up: test concentration 10 uM, cell line HepG2-A16-CD81EGFP. The settings on record: human, HepG2-A16-CD81EGFP cells; read-out: INHIBITION
The method, boiled down:
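Uninfected HepG2-A16-CD81EGFP cells, 3 × 10^3 per well, 1536-well, plated on prespotted compound at 10 μM final, parasite-free screening media added to match infected plates; puromycin 10 μM positive, DMSO 0.5% negative; run in parallel with 48 h PbLuc assay at 37 °C, 5% CO2; viability by CellTiter-Glo luminescence, normalized to controls.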
Turning to `CCN(CC(=O)NC(C)C)S(=O)(=O)N1CCCCCC1`, the cytotoxicity at 10 µM was found to be 2.37%. With `CCNC(=O)N1C[C@@H]2OCC(=O)N(CC3CCCCC3)[C@@H]2C1`, the cytotoxicity at 10 µM is -4.04%. Consider `O=C(COc1coc(CN2CCCC2)cc1=O)Nc1cc(Cl)ccc1Cl`, for which the cytotoxicity at 10 µM is -1.71%.

Consider `CCn1nccc1C(=O)Nc1nc(C)c(C(C)=O)s1`, for which the cytotoxicity at 10 µM came to 1.28%. As to `CCOC(=O)CCC(=O)N1CC(c2nc(Cc3ccccc3)no2)C1`, the cytotoxicity at 10 µM is -2.42%. For the compound `O=C(Cc1ccccc1Cl)Nc1cc(N2CCCC2)ncn1`, the cytotoxicity at 10 µM is -2.46%. For the compound `CC(=O)N1CCN(c2cc(-n3cccc3)ncn2)CC1`, the cytotoxicity at 10 µM was -2%.

Turning to `O=C1CCC2(CCCN(C(=O)c3cccs3)C2)N1` (centres undefined), the cytotoxicity at 10 µM is 6.88%. As for `CN(C)CCN1C(=O)CCC12CCN(C(=O)CC1CC1)CC2`, the figure is 3.35%. In the case of `O=C(NCCN1CCOCC1)c1cc2c(s1)CCN2Cc1cccnc1`, the cytotoxicity at 10 µM was -7.98%.

In the case of `CC(C)NC(=O)N1CCCn2cnc(CN3CCCC3=O)c2C1`, the cytotoxicity at 10 µM is 17.4%.

On to `COc1ccc(F)cc1S(=O)(=O)NCC(c1cccn1C)N(C)C` (centres undefined), for which the cytotoxicity at 10 µM is -20.7%.

Turning to `O=C(c1cc(-c2ccco2)cs1)N1CCCC1`, the cytotoxicity at 10 µM stood at 11%. In the case of `CN1CCC(CCc2ccnc(Nc3cnccn3)c2)CC1`, the cytotoxicity at 10 µM was -12.6%. With `Cc1ncc(CN2CCc3nc4cc(C(C)(C)C)nn4c(O)c3C2)n1C`, the cytotoxicity at 10 µM turned out to be 8.62%.

Turning to `COc1ccccc1CC(=O)N1CC[C@H](O)[C@]2(CCCO2)C1`, the cytotoxicity at 10 µM is -6.75%. As for `Cc1cnn(CCNCc2nccn2Cc2ccccc2)c1`, the figure is 5.91%; as for `CN(C(=O)OC(C)(C)C)C1CCN(C(=O)c2ccc(Cl)o2)C1` (centres undefined), -42.5%. As for `Cc1cc(C)nc(NC2CCc3nc(C)nn3C2)n1` (centres undefined), the cytotoxicity at 10 µM turned out to be 14.3%. As for `CN(C)C(=O)CCNC(=O)Nc1sc2ccccc2c1Cl`, the figure is 6.14%; as for `O=C(c1cc(C2CCCC2)no1)N1CC(O)C1`, -1.57%. For `Cc1nn(C)c(C)c1C1CCCN1c1ncnc2c1CCC2` (centres undefined), the cytotoxicity at 10 µM is 13.1%. For `CC(CNC(=O)NCc1ccco1)N1CCc2sccc2C1` (centres undefined), the cytotoxicity at 10 µM was -11.5%.

For `CNC(=O)N(C)CC1(c2ccc(Br)cc2)CC1`, the cytotoxicity at 10 µM is -9.6%.

Take `O=C1CCN(C(=O)NCCCc2ccc(Cl)cc2Cl)CCN1`: the cytotoxicity at 10 µM is -2.37%. For `CCOc1ccnc(N2CCCN(c3nc(CC)ns3)CC2)n1`, the cytotoxicity at 10 µM was 1.19%.

`CCCc1nc(C)c(C(=O)NCc2ccc(C)n2C)s1`: the cytotoxicity at 10 µM turned out to be 16.5%. For `CC(C)C(C(=O)NC1CCOCC1)n1cnc2cc(F)c(F)cc21` (centres undefined) the value was -2.75%. With `COCCn1cc(C(=O)N2CCCC2c2ccncc2)c2ccccc21` (centres undefined), the cytotoxicity at 10 µM turned out to be 10.7%. For `CCNC(=O)CN1CCOC(c2ccccc2C(F)(F)F)C1` (centres undefined) the value was 3.09%; for `Cn1nnnc1SC1CCCN(c2cccc(F)c2)C1=O` (centres undefined), 3.85%. With `CCc1nc(CCNC(=O)Nc2cccc(C(=O)NC)c2C)cs1`, the cytotoxicity at 10 µM is -11.2%. For `Cc1cc(NC2CCc3nc(C)nn3C2)n2ncnc2n1` (centres undefined), the cytotoxicity at 10 µM is -6.29%.

With `CS(=O)(=O)NC1CCN(c2cccc(F)c2C#N)CC1`, the cytotoxicity at 10 µM is -3.6%. With `Cc1n[nH]c(C)c1NC(=O)Nc1cccnc1N1CCCC1`, the cytotoxicity at 10 µM is -14%. As for `N#CC(NC(=O)CS(=O)(=O)C1CCCC1)c1ccc(F)cc1F` (centres undefined), the figure is 3.56%.

Regarding `CC(C)(C)CC(=O)NCC(=O)Nc1ccn(Cc2ccncc2)n1`, the cytotoxicity at 10 µM was determined as 13.2%.

As to `COCCN(Cc1ccccc1)Cc1csc(-c2ncccn2)n1`, the cytotoxicity at 10 µM stood at 3.78%. As for `Cc1nc2n(n1)CCN(S(=O)(=O)c1ccc(OC(F)(F)F)cc1)C2`, the figure is -5.86%. For the compound `Cc1c(F)cccc1S(=O)(=O)NCC(C)(C)CC(C)O` (centres undefined), the cytotoxicity at 10 µM was -8.29%. For the compound `COC(=O)NC1(C(=O)Nc2ccc(-c3ncc[nH]3)cc2)CCCC1`, the cytotoxicity at 10 µM was -14.4%. Turning to `CC(C)COCCCNC(=O)NC(C)c1ccc(-n2cncn2)cc1` (centres undefined), the cytotoxicity at 10 µM was 2.42%. `Cc1cccc(CN(Cc2ccccn2)S(=O)(=O)N(C)C(C)C)c1`: the cytotoxicity at 10 µM was -5.02%. With `CCn1c(C2CCCN2Cc2noc(C(C)(C)C)n2)nc2ccccc21` (centres undefined), the cytotoxicity at 10 µM is 3.18%.

Consider `Cc1nnc(-c2cccc(C#N)c2)n1C1CCN(C(C)C)C1=O` (centres undefined), for which the cytotoxicity at 10 µM is -2.4%. Take `COCCCNC(=O)CN(C)C(=O)CN(C)c1ccc(C#N)cn1`: the cytotoxicity at 10 µM was -6.08%. As for `O=C(CCn1c(=O)oc2ccccc21)NCC(O)c1ccc(F)c(F)c1` (centres undefined), the figure is -12.5%; as for `O=C(CCNS(=O)(=O)c1ccc2c(c1)CCCC2)NCc1ccoc1`, 5.86%.

Regarding `CCc1ccccc1C(=O)N1CCN(S(C)(=O)=O)[C@@H](C)C1`, the cytotoxicity at 10 µM was -8.72%.

For `Cc1n[nH]c(C2CN(C(=O)c3ccco3)CCO2)n1` (centres undefined), the cytotoxicity at 10 µM is -14.5%.

`CCS(=O)(=O)N1C[C@H]2CN(CC3CC3)C(=O)[C@H]2C1`: the cytotoxicity at 10 µM turned out to be 0.797%. Turning to `O=C(CCc1nc(-c2ccccc2)no1)N[C@H]1COC[C@@H]1N1CCCC1`, the cytotoxicity at 10 µM is -1.83%. In the case of `COCc1cc(N2CCOCC2)n2nccc2n1`, the cytotoxicity at 10 µM is -1.98%. Turning to `CC(=O)c1cnc(NCCc2csc(-c3cnccn3)n2)nc1C`, the cytotoxicity at 10 µM worked out at 6.09%. `COc1ccccc1-n1cc(C(=O)NCCCn2ccnn2)cn1`: the cytotoxicity at 10 µM is -6.01%.

As to `Cc1cnc(C)c(N2CC[C@H](N3CCOCC3)[C@H](CCCO)C2)n1`, the cytotoxicity at 10 µM came to 6.12%. As for `Cn1ncc(N2CCC(CNC(=O)[C@@H](N)c3ccccc3)CC2)cc1=O`, the cytotoxicity at 10 µM worked out at 4.18%.

For the compound `Cc1c(C(C)N)cnn1-c1ccccn1` (centres undefined), the cytotoxicity at 10 µM was -3.86%.

Regarding `c1csc(CN(Cc2ccsc2)CC2CCCO2)n1` (centres undefined), the cytotoxicity at 10 µM is -1.32%.

As to `CCCN1CC2(CCN(c3ccc(C(C)=O)cn3)CC2)CC1C(=O)O` (centres undefined), the cytotoxicity at 10 µM is -0.909%.

Take `OCCNc1cc(N2CCN(Cc3ccccc3)C(CCO)C2)ncn1` (centres undefined): the cytotoxicity at 10 µM was found to be 6.45%. As to `CCn1c(C)nnc1SCCNC(=O)c1sc(C(C)C)nc1C`, the cytotoxicity at 10 µM is -1.27%. In the case of `COCCN(C)CCN1CC2(CCN(C3CCCNC3)CC2)OC1=O` (centres undefined), the cytotoxicity at 10 µM is 2.28%. Regarding `O=C(CCn1cnnc1)N1CCCC(c2ncc[nH]2)C1` (centres undefined), the cytotoxicity at 10 µM was -9.01%. Consider `O=S(=O)(Cc1ccccc1F)NCCN1CCOCC1`, for which the cytotoxicity at 10 µM was 24.8%. For `COC(=O)C1CCN(C(=O)c2ccc(C)c(NS(C)(=O)=O)c2)CC1`, the cytotoxicity at 10 µM amounted to 3.98%. Regarding `Cc1nc(C)n(C2CCCN(C(=O)CCCc3ccccn3)C2)n1` (centres undefined), the cytotoxicity at 10 µM is -0.586%. As for `CN(Cc1ccncc1)C(=O)[C@H]1CSCN1C(=O)OC(C)(C)C`, the figure is -9.65%; as for `CC(=O)N1CCC(C(=O)NCc2cc[nH]n2)(c2ccccc2)CC1`, -0.037%; as for `CC(=O)N(Cc1noc(C2CC2)n1)C1CCN(CC(=O)NC2CC2)C1` (centres undefined), -3.67%. As for `COc1ccc(Cl)cc1NCC(=O)NCc1cccnc1OC`, the figure is -10.3%. As for `CCNC(=O)NC(=O)CNC(C)(C)c1ccc2c(c1)OCO2`, the cytotoxicity at 10 µM is -8.58%. `CCN1CC(C(=O)NCc2ccnc(-n3cccn3)c2)CC1=O` (centres undefined): the cytotoxicity at 10 µM was -9.3%. Regarding `CCc1nc(CC(=O)N2CCn3c(CC)nnc3C2)cs1`, the cytotoxicity at 10 µM was -11.4%. For the compound `CCN(CC1CCCO1)C(=O)Nc1cc(C)ccc1S(C)(=O)=O` (centres undefined), the cytotoxicity at 10 µM is -12.5%.

As for `CCC(O)CN1CCN(C(=O)c2cccc(CC#N)c2)CC1` (centres undefined), the cytotoxicity at 10 µM was -11.6%. Consider `CCc1nnc(CN2CCN(CC(O)c3ccccc3)CC2)o1` (centres undefined), for which the cytotoxicity at 10 µM is -12.3%. For `CC(C)c1noc(CCC(=O)NC2CCS(=O)(=O)C2)n1` (centres undefined) the value was -15.6%. With `Cc1cnn(CC2CN(Cc3noc(C4CC4)n3)CCO2)c1` (centres undefined), the cytotoxicity at 10 µM was -11.4%.

As to `c1cnn(CC2CN(Cc3nc(C4CC4)no3)CCO2)c1` (centres undefined), the cytotoxicity at 10 µM is -27.6%. As for `CC(C(=O)NCc1ccc(N2CCCCCC2)nc1)S(C)(=O)=O` (centres undefined), the figure is -11.9%; as for `CSCc1ccc(CNC2CCCN(c3ccc(C)nn3)C2)o1` (centres undefined), -13.2%.

As to `COc1ccc(C(=O)N2CCC(Nc3cccnn3)CC2)cn1`, the cytotoxicity at 10 µM is 4.07%. For `Cc1cc(CN(C)C(=O)NC2CCN(S(C)(=O)=O)CC2)no1` the value was 3.25%.

Take `Cc1cc(C(=O)NCCN2CCCC(C)C2)nn1C` (centres undefined): the cytotoxicity at 10 µM is -2.79%. In the case of `Cc1cnn(CC(C)NCc2csc(-c3ccco3)n2)c1` (centres undefined), the cytotoxicity at 10 µM came out at 3.44%. For `Nc1cccnc1N1CCCCCC1`, the cytotoxicity at 10 µM worked out at 4.45%. In the case of `COc1ccc(CN2CCC(c3cc(O)nc(C)n3)C2)c(OC)c1` (centres undefined), the cytotoxicity at 10 µM was -5.77%. With `Cc1nc2sccn2c1CN(CCCN(C)C)Cc1ccccn1`, the cytotoxicity at 10 µM was 3.38%. For the compound `O=C(C1CCCO1)N1CCCn2c(nnc2Cn2ccnc2)C1` (centres undefined), the cytotoxicity at 10 µM amounted to 15.7%. Turning to `Cc1ccc(-c2cnc3n2CCN(C)C32CCN(CC3CC3)CC2)cc1`, the cytotoxicity at 10 µM amounted to 11%. Take `CC(C)N1CCC2(CCCN(c3nccc(C(F)(F)F)n3)C2)CC1`: the cytotoxicity at 10 µM is 10.9%. `O=C(O)c1c(-c2ccncc2)ncc2c1CCN(C1CCOC1)C2` (centres undefined): the cytotoxicity at 10 µM was 15%. With `Cc1nc(COCc2cnc3n2CCN(C2CCC2)C3C)cs1` (centres undefined), the cytotoxicity at 10 µM is -3.82%. For the compound `CC(C)c1nn(C)c(N(C)C)c1CNC1CCOc2c(F)cccc21` (centres undefined), the cytotoxicity at 10 µM was -1.99%.

As for `CC(C)n1nc(Cn2cccn2)c2c1CN(C1CCOC1)C2` (centres undefined), the cytotoxicity at 10 µM is 6.95%.

As for `O=S(=O)(c1cccs1)N1CCCn2cnc(CN3CCCC3)c2C1`, the cytotoxicity at 10 µM is 1.14%. As for `O=C1NC2(CCN(Cc3cccnc3)CC2)CC1c1cccnc1` (centres undefined), the cytotoxicity at 10 µM came out at 3.14%.

On to `CCCN1C[C@@H]2CC[C@H]1CN(c1nnc(C(C)C)s1)C2`, for which the cytotoxicity at 10 µM is -11.4%.
